KCNQ1 act: potentiators or activators of human KCNQ1 potassium channel; B-score at 10 µM; 0.35% of 310,000 active; CHO-K1 KCNQ1, thallium flux FluxOR fluorescence; active compounds read high; AID 2648;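 active = fluorescence ratio B-score, a plate-corrected score, at least three library SD, with initial intensity B-score within 5 SD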
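System: CHO-K1 cells stably expressing KCNQ1 / Medium: assay buffer for compound exposure, DMSO matched across wells / Reagent: thallium- and potassium-containing depolarizing buffer / Compound: one concentration, matched DMSO / Incubation: 20 min compound pretreatment at room temperature / Measured by: kinetic FluxOR fluorescence, 10 s baseline plus 110 s post-stimulus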
KCNQ1 inh: human KCNQ1 channel inhibition. P51787. CHO-K1 KCNQ1, FluxOR thallium flux fluorescence; active compounds read high. B-score at 10 µM. 1.3% of 310,000 active. AID 2642;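 active = compounds whose thallium flux B-score, printed positive for inhibition, exceeds three library SD while starting fluorescence stays within three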;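 note: channel opened by potassium depolarization with thallium stimulus after 20 min compound exposure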
Kir21 block: inhibitors of mouse Kir2.1 inward-rectifier potassium channel | B-score at 10 µM | AID 1672 | 0.85% of 310,000 active | P35561 | HEK293-Kir2.1, FluxOR thallium flux fluorescence; active compounds read low;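 active = fluorescence ratio B-score at or below minus 3 SD of library scores, with starting-brightness B-score within 2 SD, cut at about -4.2 in these data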;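 note: channel flux triggered by added potassium and thallium sulfate stimulus; B-score of peak minus minimum fluorescence over baseline after thallium stimulus; more negative B-score means stronger Kir2.1 block with less thallium influx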
KCNK9 inh: inhibitors of human KCNK9 two-pore domain potassium channel; Q9NPC2; HEK293 KCNK9, FluxOR thallium flux fluorescence; active compounds read low; B-score at 10 µM; 1.2% of 310,000 active; AID 488922;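 active = ratio B-score over 3 SD below the library mean, with starting fluorescence within 5 SD of its mean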;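 note: negative B-score means less thallium flux so channel inhibition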
KCNK3 block: human KCNK3 channel inhibition, primary screen; CHO-KCNK3 thallium flux, FluxOR fluorescence; active compounds read low; O14649; AID 602410; B-score at 10 µM; 0.84% of 340,000 active;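 active = B-score under library mean minus 4 SD, starting fluorescence ratio at most library mean plus 5 SD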;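 note: more negative B-score means stronger inhibition of thallium flux through KCNK3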
Target sequence (O14649 whole entry, looked up): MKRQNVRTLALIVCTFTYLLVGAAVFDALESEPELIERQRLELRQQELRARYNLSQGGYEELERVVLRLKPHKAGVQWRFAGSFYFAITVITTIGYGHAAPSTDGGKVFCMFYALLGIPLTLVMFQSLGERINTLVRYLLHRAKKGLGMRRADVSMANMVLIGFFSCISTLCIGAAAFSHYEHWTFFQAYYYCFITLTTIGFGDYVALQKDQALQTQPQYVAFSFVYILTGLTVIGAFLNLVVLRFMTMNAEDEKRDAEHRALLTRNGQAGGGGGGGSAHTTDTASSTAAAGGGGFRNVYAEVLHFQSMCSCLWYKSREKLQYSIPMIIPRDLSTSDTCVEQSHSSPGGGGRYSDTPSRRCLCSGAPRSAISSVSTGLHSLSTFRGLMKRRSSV
hERG rescue: hERG (human) protection from proarrhythmic block | 0.51% of 310,000 active | Q12809 | CHO-hERG, FluxOR thallium flux, dofetilide IC70 present | AID 1511 | activation (rescue from dofetilide block), less the hit threshold, % at 10 µM;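 active = activation above the mean of controls blocked by dofetilide plus 5 SD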;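 note: thallium influx through hERG after potassium depolarization seen as dye fluorescence rise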
KCNK9 block conf: confirmation of human KCNK9 potassium channel inhibitors | shares compounds with KCNK9 inh | HEK293 KCNK9 cells, FluxOR thallium flux fluorescence | inhibition, % at 10 µM | 43% of 4,900 active | AID 492992;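 active = thallium signal inhibited by more than 5 SD of the compound-free buffer control wells, on both duplicate plates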;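 note: 0% = assay buffer control wells without compound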
Kir21 sel: tests whether KCNK9 modulators also affect mouse Kir2.1; shares compounds with KCNK9 inh; Kir2.1 cells, FluxOR thallium flux fluorescence; inhibition, % at 10 µM; 4% of 4,900 active;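 active = thallium signal drop more than 5 SD beyond the mean of the no-compound control wells, seen in both duplicate plates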;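 note: signal is fluorescence rise after thallium addition divided by baseline fluorescence; plate controls were assay buffer only for no effect and full block by chlorpromazine control for full effect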
KCNK9 uninduced: second check of KCNK9 modulator effects in non-induced HEK293 cells | shares compounds with KCNK9 inh | FluxOR thallium flux | inhibition, % at 10 µM | 40% of 4,900 active | AID 492997;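 active = thallium signal drop beyond 5 SD of the untreated control mean, on both duplicate plates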;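 note: plate controls were buffer only IC0 wells for no effect and SID17386958 at its maximal inhibitory level for full effect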
* marks the source's active call; other numbers are inactive results; i = inactive; . = no result shown. In the library only some 3.7% were active in any assay of this set; here they are far more common.

SMILES	KCNQ1 act	KCNQ1 inh	Kir21 block	KCNK9 inh	KCNK3 block	hERG rescue	KCNK9 block conf	Kir21 sel	KCNK9 uninduced
COc1c(C)cc(Br)cc1C(=O)NC(=S)Nc1ccc(Cl)c(C(=O)O)c1	i	i	0.63	i	i	-5	i	i	i
CCOC(=O)C1=CN(Cc2ccc(OC)cc2)C=C(C(=O)OCC)C1c1cccs1	i	i	-1.3	-19*	i	-2	72%*	i	41%*
C/C(=N/Oc1nc(C)cc(C)n1)c1ccc(Cl)cc1Cl	i	i	1.6	i	i	-4	.	.	.
COc1cccc(CNc2ccc(N3CCC(C)CC3)cc2)c1OC	i	i	-2.5	i	i	-3	i	i	i
CC(C)NC(=O)NC(=O)COC(=O)c1c2c(nc3ccccc13)CCC2	i	i	-1.7	i	i	-16	.	.	.
C[C@H](O)[C@@H]1C(=O)N2CCc3ccc(-c4ccccc4)cc3[C@@H]2C[C@@H]1N(C)C(=O)c1ccc(C#N)cc1	.	.	.	.	i	.	.	.	.
COc1ccc(C2C(C(=O)c3ccco3)=C(O)C(=O)N2CC2CCCO2)c(OC)c1 (stereo not drawn)	i	i	0.16	i	i	-8	.	.	.
Cc1ccc(CNC(=O)C2CCN(S(=O)(=O)c3ccc4c(c3)CC(C)N4C(=O)C3CCC3)CC2)o1 (stereo not drawn)	i	i	0.22	i	i	-5	.	.	.
CCOc1cc(C(=O)N2CCN(C/C=C/c3ccccc3)CC2)cc(OCC)c1OCC	i	i	-1.5	i	i	-4	i	i	i
C/C(=N\NC(=O)c1cccc(S(=O)(=O)N2CCOCC2)c1)c1ccc(O)cc1	.	.	.	.	i	.	.	.	.
CSc1cnn(Cc2ccccc2)c(=O)c1SCc1ccccc1	i	i	-4.6*	i	i	-6	i	40%*	44%*
Cc1nc(SCc2ccc(C(=O)O)cc2)c2c(C)c(C)sc2n1	i	i	1.9	i	i	-10	i	i	i
CCC(C)(C)n1nnnc1C(C(C)C)N(Cc1ccco1)Cc1cc2cc3c(cc2[nH]c1=O)OCO3 (stereo not drawn)	i	i	0.83	-10*	i	-9	42%*	i	42%*
CCn1nc(C(=O)NNC(=O)c2ccccc2)c2ccccc2c1=O	.	.	.	.	i	.	.	.	.
CCOC(=O)c1c(NC(=O)CSc2c[nH]c3ccccc23)sc2c1CCC2	i	i	-1.6	i	i	-12	i	i	i
CC(=O)Nc1ccc(Nc2cc(C)c3ccccc3n2)cc1	i	i	-1.1	i	i	-4	.	.	.
CCOC(=O)C1=C(C)OC(N)=C(C#N)C1c1cc(Cl)c(OCC(N)=O)c(OC)c1 (stereo not drawn)	i	i	-1.3	i	i	-7	.	.	.
CCOC(=O)CN(C(=O)COc1nc(-c2ccccc2)cc(C)c1C#N)c1ccc(C)cc1	i	i	-0.94	i	i	-10	i	i	i
O=C(O)C1C2CCC(O2)C1C(=O)Nc1ccccc1Br (stereo not drawn)	i	i	-0.09	i	i	-10	.	.	.
COc1cccc(CN(C)c2nc(-c3cccs3)nc3ccccc23)c1	i	i	-0.54	-9.2*	i	-22	54%*	i	41%*
COc1ccc(C(=O)Nc2ccc(N3CCN(Cc4ccccc4)CC3)cc2)cc1	i	i	1.3	i	i	-9	.	.	.
O=C(C1CCCN(S(=O)(=O)c2cccc3nsnc23)C1)N1CCc2ccccc21 (stereo not drawn)	i	i	0.03	i	i	-8	i	i	i
COc1ccc(CSCC(=O)Nc2ccccc2SC)cc1	i	i	-2.8	i	i	-5	i	i	i
O=C(c1cccc(S(=O)(=O)N2CCc3ccccc32)c1)N1CCN(c2ccccn2)CC1	i	i	-0.08	-10*	i	-24	36%*	i	i
Cc1cccc(C2Nc3ccccc3C(=O)N2CCc2ccccc2)n1 (stereo not drawn)	i	i	-2.3	i	i	-3	.	.	.
SMILES	KCNQ1 act	KCNQ1 inh	Kir21 block	KCNK9 inh	KCNK3 block	hERG rescue	KCNK9 block conf	Kir21 sel	KCNK9 uninduced
COC(=O)c1cn(CCOc2ccccc2F)c2ccccc12	i	i	-0.58	-11*	i	-15	45%*	i	44%*
Cc1cc(C)c(C)c(S(=O)(=O)NCC(=O)NCC2CCCCC2)c1C	i	i	-2.5	-12*	i	-4	34%*	i	26%*
CCC(=O)c1ccccc1OCCN1C(=O)NC(C)(C)C1=O	i	i	-1.4	i	i	-10	.	.	.
CCC(SC1=NCCS1)C(=O)Nc1nnc(-c2ccccc2OC)s1 (stereo not drawn)	i	i	-0.7	-10*	i	-7	30%*	i	34%*
Cc1cccc(NC(=O)CSCC(=O)Nc2ccccc2N2CCCCC2)c1	i	i	-0.16	i	i	-9	.	.	.
O=C(OCC(=O)N1CCc2ccccc21)c1c2c(nc3ccccc13)CCCCC2	i	i	-0.09	-13*	i	-3	52%*	i	34%*
Cc1ccc(C2=NOC(C)(c3nnc(-c4cccc(Cl)c4)o3)C2)cc1 (stereo not drawn)	i	i	0.84	i	i	-1	.	.	.
COc1ccc(NC(=O)CSCC(=O)N(C)CC(=O)Nc2ccc(Cl)c(C(F)(F)F)c2)cc1	i	i	-1.2	i	i	-14	.	.	.
NC(=O)c1ccccc1OCC(=O)N1CCC(Cc2ccccc2)CC1	.	.	.	.	i	.	.	.	.
Clc1cccc(CSc2nccn2-c2ccccc2)c1	i	i	-7.8*	i	i	-14	i	i	i
COc1ccc(NC(=O)CN2CCN(c3ccc(C)cc3C)CC2)cc1	i	i	-0.38	i	i	-1	i	i	i
O=C1c2cc(Br)ccc2OC2C=CC=CC12 (stereo not drawn)	.	.	.	.	i	.	.	.	.
Cc1ccc(C(=O)NCc2ccc(N3CCN(C(=O)OC(C)(C)C)CC3)cc2)cc1	i	i	-0.82	i	i	-16	i	i	i
COc1ccccc1Nc1nc(-c2cccc([N+](=O)[O-])c2)cs1	i	i	1.9	i	i	-5	.	.	.

Screens: PubChem, Johns Hopkins Ion Channel Center
